High-throughput results deposited in PubChem by Johns Hopkins Ion Channel Center.
RGS4 pot – potentiators or activators of RGS4; HEK293 M3R/inducible RGS4, carbachol calcium flux Fluo4; hits give low values; B-score at 10 µM; AID 463111; actives 0.92% (n = 310,000);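 active = B-score of the integrated calcium signal more than 4 SD below the library mean, with starting fluorescence not abnormally high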;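 note: negative B-score means reduced calcium response which marks RGS4 activation or potentiation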
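System: HEK293 FlpIn-TREx cells, stable M3R, doxycycline-inducible RGS4. Timing: overnight RGS4 induction, 30 min dye load 37 °C, 20 min compound RT. Also added: carbachol, ECmax concentration. Measured by: Fluo4 fluorescence kinetic imaging of calcium. Evaluation: integrated calcium ratio converted to B score.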
MrgX1 PAM – human MrgX1 positive allosteric modulation, primary screen | Q96LB2 | MrgX1-HEK293, Fluo-4 calcium flux, FDSS; hits give high values | B-score at 10 µM | actives 0.63% (n = 310,000);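 active = plate-corrected calcium response at least 3 library SD above typical, normal starting fluorescence, not activating the receptor alone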;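 note: compound read alongside a low EC10 to EC30 dose of BAM8-22 agonist; peak minus trough fluorescence over baseline measured at the second addition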
Target sequence (Q96LB2 whole entry, looked up): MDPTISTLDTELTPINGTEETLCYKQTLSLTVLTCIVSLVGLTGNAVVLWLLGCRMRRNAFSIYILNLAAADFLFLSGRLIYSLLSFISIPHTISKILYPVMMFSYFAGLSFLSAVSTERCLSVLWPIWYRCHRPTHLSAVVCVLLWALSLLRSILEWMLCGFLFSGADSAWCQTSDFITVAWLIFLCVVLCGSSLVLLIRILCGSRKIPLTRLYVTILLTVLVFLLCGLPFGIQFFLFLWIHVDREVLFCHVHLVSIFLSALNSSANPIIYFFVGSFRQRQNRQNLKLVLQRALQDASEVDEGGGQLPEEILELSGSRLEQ
MrgX1 ag – agonists of human MrgX1 receptor | Q96LB2 | MrgX1-HEK293 cells, Fluo-4 calcium fluorescence, agonist mode; hits give high values | B-score at 10 µM | actives 0.44% (n = 310,000);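 active = calcium response B-score plate-corrected fluorescence ratio at least 3 library SD, with starting fluorescence B-score inside 5 SD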
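Assay system: stable human MrgX1 HEK293 cell line. Quantity: 15,000 cells per well. Schedule: cells plated overnight, dye loaded 0.5 h 37 °C, 0.5 h room temperature. Detection: Fluo-4 NW calcium-flux fluorescence, kinetic read. Read-out basis: peak-minus-minimum fluorescence over baseline, converted to B scores. Control set: positive and negative control wells on each plate.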
RGS4 inh – human RGS4 inhibition. P49798. HEK293 M3R/RGS4 inducible, Fluo-4 calcium flux; hits give high values; triggered by carbachol at its EC20. B-score at 10 µM. actives 0.45% (n = 310,000). AID 463165;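 active = B-score, a plate-corrected calcium signal, over three deviations above library mean, with baseline fluorescence within five deviations of library mean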;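 note: RGS4 expression induced by doxycycline in cells with stable M3 receptor; B-score is computed from the integrated fluorescence ratio over baseline after carbachol; higher B-score means a larger calcium signal and so more RGS4 inhibition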
Target sequence (P49798 whole entry, looked up): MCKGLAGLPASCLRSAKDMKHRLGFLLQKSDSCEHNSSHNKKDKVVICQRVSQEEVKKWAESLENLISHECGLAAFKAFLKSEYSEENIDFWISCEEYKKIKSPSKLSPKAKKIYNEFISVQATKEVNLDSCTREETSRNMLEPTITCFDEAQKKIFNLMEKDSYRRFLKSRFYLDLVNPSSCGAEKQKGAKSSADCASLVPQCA
MrgX1 antagonist – blocks BAM8-22 activation of human MrgX1 receptor; B-score at 10 µM; Q96LB2; AID 588676; actives 1.3% (n = 310,000); MRGX1-HEK293 calcium flux, Fluo-4, BAM8-22 antagonism; hits give low values;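 active = calcium-response B-score plate-corrected more than 3 library SD below zero, starting fluorescence within 5 deviations, no agonist response on first addition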;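 note: peak minus trough fluorescence over baseline after final BAM8-22 challenge near maximal dose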
* marks the source's active call; other numbers are inactive results; i = inactive; nt = not tested or not shown; ! = not active in a repeat. A selection: hits, their analogues and other compounds. The true share with any hit is near 3.5%.

SMILES	RGS4 pot	MrgX1 PAM	MrgX1 ag	RGS4 inh	MrgX1 antagonist
Cc1c(CCC(C)C)c(-n2ccnc2C)n2c(nc3ccccc32)c1C#N	i	i	i	i	i
Cc1cc(F)ccc1S(=O)(=O)N1CCCOC1CNC(=O)C(=O)NCc1ccco1 (configuration not stated)	i	i	i	i	i
CC(=NCCN1CCOCC1)C1=C(O)c2ccccc2C1=O	i	i	i	i	i
Cc1ccc(NC2CCCN(C(=O)CN3C(=O)CSC3=O)C2)cc1C (configuration not stated)	i	i	i	i	i
COc1cc(C)c(C(C)C)cc1S(=O)(=O)NC1CC(C)(C)NC(C)(C)C1	i	i	i	i	i
O=c1c2ccccc2nc(COc2ccccc2)n1/N=C/c1c[nH]c2ccccc12	i	i	i	i	i
COc1ccc(CC(=O)NNS(=O)(=O)c2ccccc2)cc1OC	i	i	i	i	-8.01*
NC(=O)c1coc(-c2ccccc2)n1	-7.09*	i	i	i	i
CC(C)Cn1c(=O)c(C(=O)Nc2ccncc2)c(O)c2ccccc21	-8.92*	i	i	i	i
COc1ccc(CN(C)C(=O)c2cc(-c3ccccc3)nc3ccc(C)cc23)c(OC)c1OC	-7.22*	i	i	i	i
COc1ccc(C2SCCN2C(=S)Nc2cccc(C(F)(F)F)c2)cc1 (configuration not stated)	i	i	i	i	-5.28*
CC(C)N(C(=O)C1CC(=O)OC12CCCCC2)C(C)C (configuration not stated)	i	i	i	i	i
CCOc1ccc(C2C=C(c3ccc(F)cc3)Nc3ncnn32)cc1 (configuration not stated)	i	8.36*	i	i	i
CC1(C)Cc2c(sc3nc(NCCN4CCOCC4)n4ncnc4c23)CO1	i	i	i	i	i
CC(Oc1ccc(Cl)cc1Cl)c1nc(-c2ccc(NC(=O)c3cccnc3)cc2)no1 (configuration not stated)	-7.86*	i	i	i	i
Cc1cc2nc3ccc(=[N+](C)C)cc-3sc2cc1N	-8.45*	nt	nt	i	nt
CSc1ccc(CCNC(=O)CCc2nnc3ccc(N4CCCC4)nn23)cc1	i	i	i	i	i
CC(C)n1nc(C(=O)Nc2cccc(S(=O)(=O)NCc3ccco3)c2)c2ccccc2c1=O	-7.21*	i	i	i	i
NCC(O)(c1ccc(Cl)cc1)c1ccc(Cl)cc1	i	i	37.1*	i	i
CN(C)c1ccc(/C=C(\C#N)C(=O)c2ccccc2)cc1	i	i	i	i	-6.3*
CSc1ccccc1OCc1cc(C(=O)N2CCc3sccc3C2)no1	-7.85*	i	i	i	i
CCCCCOC(=O)CCN1C(=O)/C(=C2\SC(=S)N(CCC(=O)OCCCCC)C2=O)SC1=S	i	i	i	i	i
CN1CCN(Cc2ccc(Sc3ccc(Cl)cc3)c([N+](=O)[O-])c2)CC1	-8.27*	i	i	i	i
Cc1c(N2C(=O)/C(=C\c3ccc(N(C)C)cc3)N(C)C2=S)c(=O)n(-c2ccccc2)n1C	nt	i	i	nt	-4.52*
CCOC(=O)N1CCc2c(sc3c2c(=O)n(Cc2ccccc2)c(=O)n3CC(=O)NCC2CCCO2)C1 (configuration not stated)	i	i	i	i	i
SMILES	RGS4 pot	MrgX1 PAM	MrgX1 ag	RGS4 inh	MrgX1 antagonist
Cc1cc[n+](C(C)C(=O)c2ccc(-c3ccccc3)cc2)cc1 (configuration not stated)	-9.36*	i	i	i	i
CCOc1ccccc1N(C)S(=O)(=O)c1ccc2c(c1)N(C(C)=O)CCO2	i	i	i	i	i
CCc1cc(-c2[nH]ncc2-c2ccc3c(c2)OCO3)c(O)cc1O	i	i	i	i	i
Nc1c(C(=O)Nc2ccc(F)cc2)sc2nc(-c3ccco3)ccc12	i	i	i	i	-4.92*
COc1ccc(-c2cn(-c3ccc(OC)cc3)c3[n+]2-c2ccccc2CC3)cc1	i	i	i	i	-7.91*
CCC1=NN2C(=N)/C(=C/c3cc(C)n(Cc4ccccc4)c3C)C(=O)N=C2S1	i	i	i	i	i
Nc1c(C(=O)c2ccccc2)sc2nsc(SCCN3CCCC3)c12	i	i	i	i	i
Cc1ccc(NC(=O)N2CCC(C(=O)c3ccc(F)cc3)CC2)cc1	i	i	i	i	i
CCSc1nnc(NC(=O)c2cc(-c3ccc(C)c(C)c3O)n[nH]2)s1	i	nt	nt	i	nt
Cc1ccc(C)c(N2CCN(C(=O)Cn3c(=O)oc4cc(S(=O)(=O)N5CCCC5)ccc43)CC2)c1	i	i	i	i	i
O=C(CCC(=O)OCc1cccc([N+](=O)[O-])c1)Nc1ccccc1Cl	i	i	i	i	i
C[N+]1(C)CC[C@H](OC(=O)[C@@](O)(c2ccccc2)C2CCCC2)C1	i	i	i	i	i
Fc1ccccc1CNc1nc(-c2cccnc2)nc2ccccc12	-9.1*	i	37.8*	i	i
CN(C)c1ccc(C=C2C(=O)OC(C)(C)OC2=O)cc1	i	i	i	i	i
Cc1ccc(C(=O)Nc2ccccc2Oc2ccccc2)o1	i	i	i	i	-4.53*
O=C(N/N=C/c1cc([N+](=O)[O-])ccc1O)C(O)(c1ccccc1)c1ccccc1	i	9.37*	i	i	i
O=C(CCCCCN1C(=O)CCC1=O)Nc1ccc2c(c1)OCO2	i	i	i	i	i
CCCc1nc2ccc(NC(=O)c3ccco3)cc2c(=O)n1Cc1ccc(Cl)cc1	i	i	i	i	-6.71*
Cc1ccccc1CN1CCN(S(=O)(=O)c2ccc(F)cc2)CC1	i	i	i	i	i
CC(=O)c1ccc(NC(=S)NC(=O)/C=C/c2ccco2)cc1	i	i	i	i	i
Cc1c(C(=O)Nc2ccc(Cl)cc2)c2ccccn2c1C(=O)c1ccc([N+](=O)[O-])cc1	-8.21*	i	i	i	i
COc1cccc(NC(=O)/C=C/c2ccco2)c1	i	i	i	i	i
COc1ccc(CCNc2oc(COc3ccccc3Cl)nc2C#N)cc1OC	-7.26*	i	i	i	i
